According to the array DNA melting data of Ke et al. (doi:10.1101/2024.01.08.574731):

Columns and labels:
[1] = melting temperature; fluorescence melt of hairpins on a sequencing array, two-state fit, raised by 9.35 °C to match UV melts; details: sodium 0.088 M
How it was run: (§1)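 Cy3 signals were normalised both to pre-quench Cy3 and to control constructs. They came from library hairpins carrying annealed Cy3 and quencher oligos on a sequenced MiSeq flow cell, imaged in 50 mM Na-HEPES pH 8.0, 25 mM NaCl, in 2.5 °C steps up to 60 °C. Bootstrapped two-state fits gave melting temperature and folding enthalpy, and four replicates were combined by inverse variance. Fitted temperatures were then raised by 9.35 °C to match UV melts.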

[2] = folding enthalpy; higher = less favourable; fluorescence melt of hairpins on a sequencing array, two-state fit; details: sodium 0.088 M
How it was run: as §1

Sequence | Tm [1] | folding enthalpy [2]
GATGACGAAAGTCTGATC ((((((....)))..))) | 33.1 °C | -12.1 kcal/mol
GATGACGCGAAAGCGATC (((..(((....)))))) | 35 °C | -8.64 kcal/mol
GATGACGGAAACGCCATC ((((.((....)).)))) | 48.3 °C | -32.3 kcal/mol
GATGACGGAAACGTCACC (.(((((....))))).) | 40 °C | -14.6 kcal/mol
GATGACGGAAACGTTGTC ((..(((....)))..)) | 36.1 °C | -28.5 kcal/mol
GATGAGGGAAACCTTATC (((.(((....))).))) | 35.7 °C | -28.9 kcal/mol
GATGATGAAAATCATC ((((((....)))))) | 51.2 °C | -29 kcal/mol
GATGCACGAAAGTGTATC (((.(((....))).))) | 54.2 °C | -31.7 kcal/mol
GATGCCCGAAAGGGGATC (((.(((....))).))) | 59 °C | -21.9 kcal/mol
GATGCCCGAAAGGGTATC (((.(((....))).))) | 58.2 °C | -29.8 kcal/mol
GATGCCGAAAGGCATATC ((((((....)))..))) | 55.7 °C | -11 kcal/mol
GATGCCGAAAGGCCATC ((((((....))).))) | 46.9 °C | -14.2 kcal/mol
GATGCCGAAAGGCGATC ((((((....))).))) | 50.6 °C | -15.1 kcal/mol
GATGCCGAAAGGCTATC ((((((....))).))) | 43.4 °C | -13.1 kcal/mol
GATGCCGCGAAAGCGATC (((..(((....)))))) | 28 °C | -7.36 kcal/mol
GATGCCGGAAACAGCATC (((((.(....).))))) | 46 °C | -36.8 kcal/mol
GATGCCGGAAACGACACC (.((.((....)).)).) | 24.4 °C | -13.5 kcal/mol
GATGCGGGAAACCACACC (.((.((....)).)).) | 26.7 °C | -12.4 kcal/mol
GATGCGGGAAACCACATC ((((.((....)).)))) | 44.8 °C | -35.8 kcal/mol
GATGCTGAAAAGCATC ((((((....)))))) | 63 °C | -39.1 kcal/mol
GATGCTGGAAACAGCACC (.(((((....))))).) | 39.4 °C | -14.4 kcal/mol
GATGCTGGAAACAGCGTC ((.((((....)))).)) | 54.5 °C | -39.7 kcal/mol
GATGGACGAAAGTCGATC (((.(((....))).))) | 49.6 °C | -25.9 kcal/mol

Sequence | Tm [1] | folding enthalpy [2]
GATGGCCCGAAAGGGATC (((..(((....)))))) | 34.3 °C | -11 kcal/mol
GATGGCGAAAGCCACATC ((((((....)))..))) | 28.8 °C | -7.73 kcal/mol
GATGGCGAAAGCCAGATC ((((((....)))..))) | 50 °C | -15.7 kcal/mol
GATGGCGAAAGCCATATC ((((((....)))..))) | 52.5 °C | -10.6 kcal/mol
GATGGCGAAAGCCCCATC ((((((....)))..))) | 25.5 °C | -7.84 kcal/mol
GATGGCGAAAGCCTCATC ((((((....)))..))) | 30.7 °C | -8.85 kcal/mol
GATGGCGAAAGCCTTATC ((((((....)))..))) | 25.9 °C | -7.22 kcal/mol
GATGGCGGAAACGCCACC (.(((((....))))).) | 43.6 °C | -9.71 kcal/mol
GATGGGCGAAAGCCAATC (((.(((....))).))) | 51.2 °C | -23.9 kcal/mol
GATGGGCGAAAGCCATC (((.(((....)))))) | 52.5 °C | -18.2 kcal/mol
GATGGGGGAAACCCCATC (((((((....))))))) | 65.4 °C | -31.2 kcal/mol
GATGGGGGAAACCTCATC ((((.((....)).)))) | 46.3 °C | -28.4 kcal/mol
GATGGGGGAAACTCCGTC ((.((.(....).)).)) | 38 °C | -20.2 kcal/mol
GATGGTGGAAACATCATC ((((.((....)).)))) | 46.1 °C | -28.1 kcal/mol
GATGGTGGAAACATCGTC ((.(.((....)).).)) | 47.8 °C | -22 kcal/mol
GATGTACGAAAGTAAATC (((.(((....))).))) | 35.5 °C | -23.9 kcal/mol
GATGTACGAAAGTATATC (((.(((....))).))) | 45.9 °C | -30.7 kcal/mol
GATGTAGCGAAAGCTATC (((..(((....)))))) | 31.4 °C | -12 kcal/mol
GATGTAGGAAACTACGTC ((.((((....)))).)) | 44.8 °C | -23.4 kcal/mol
GATGTCACGAAAGTGATC (((..(((....)))))) | 28.4 °C | -11.8 kcal/mol
GATGTCCGAAAGGAGATC (((.(((....))).))) | 50.3 °C | -28.9 kcal/mol
GATGTGGGAAACTGCATC ((((..(....)..)))) | 36.1 °C | -27.1 kcal/mol
GATGTTGAAAAACATC ((((((....)))))) | 51.6 °C | -35.7 kcal/mol

Sequence | Tm [1] | folding enthalpy [2]
GATGTTGGAAACAACGTC ((.((((....)))).)) | 49 °C | -26.4 kcal/mol
GATGTTGGAAACGACATC (((((.(....).))))) | 47.2 °C | -33.6 kcal/mol
GATTAACGAAAGTTGATC (((.(((....))).))) | 44 °C | -35.2 kcal/mol
GATTACCGAAAGGTATC (((.(((....)))))) | 36.1 °C | -14.4 kcal/mol
GATTACGGAAACGCAATC ((((.((....)).)))) | 37.4 °C | -27.6 kcal/mol
GATTACGGAAACGTAGTC ((.((((....)))).)) | 38 °C | -25 kcal/mol
GATTACGGAAACGTGATC (((.(((....))).))) | 45.9 °C | -37.1 kcal/mol
GATTAGCCGAAAGGCATC (((..(((....)))))) | 28.5 °C | -7.43 kcal/mol
GATTAGCGAAAGCTATC (((.(((....)))))) | 34.7 °C | -12.5 kcal/mol
GATTAGCGAAAGCTCATC (((.(((....))).))) | 38.7 °C | -19.1 kcal/mol
GATTAGGGAAACCCAATC ((((.((....)).)))) | 31.3 °C | -22.4 kcal/mol
GATTAGGGAAACCTGATC (((.(((....))).))) | 38 °C | -24.1 kcal/mol
GATTCACGAAAGTGTATC (((.(((....))).))) | 42.7 °C | -25.9 kcal/mol
GATTCAGGAAACTGAGTC ((.((((....)))).)) | 38.5 °C | -31.1 kcal/mol
GATTCCCGAAAGGGATC (((.(((....)))))) | 47.3 °C | -13.1 kcal/mol
GATTCCGAAAGGAACATC ((((((....)))..))) | 25.2 °C | -12 kcal/mol
GATTCCGAAAGGATAATC ((((((....)))..))) | 31.8 °C | -15.5 kcal/mol
GATTCCGGAAACGGGATC (((.(((....))).))) | 51.2 °C | -43 kcal/mol
GATTCGCGAAAGCGTATC (((.(((....))).))) | 48.8 °C | -20.6 kcal/mol
GATTGACGAAAGTCATC (((.(((....)))))) | 38.9 °C | -12.7 kcal/mol
GATTGAGGAAACTCAACC (.(((((....))))).) | 31.3 °C | -17.1 kcal/mol
GATTGCCGAAAGGCCATC (((.(((....))).))) | 40.9 °C | -16.6 kcal/mol
GATTGCGAAAGCAAAATC ((((((....)))..))) | 35.3 °C | -13.1 kcal/mol

Sequence | Tm [1] | folding enthalpy [2]
GATTGCGAAAGCAGATC ((((((....))).))) | 42.9 °C | -15.8 kcal/mol
GATTGCGAAAGCAGCATC ((((((....)))..))) | 24.1 °C | -9.21 kcal/mol
GATTGCGAAAGCAGGATC ((((((....)))..))) | 30.1 °C | -10.9 kcal/mol
GATTGCGAAAGCATATC ((((((....))).))) | 42.9 °C | -16.5 kcal/mol
GATTGCGGAAACGCAGTC ((.((((....)))).)) | 49.6 °C | -25.2 kcal/mol
GATTGGCGAAAGCCTATC (((.(((....))).))) | 48.8 °C | -19.8 kcal/mol
GATTGGGGAAACTCAATC (((((.(....).))))) | 41.9 °C | -33.5 kcal/mol
GATTGGGGAAACTCGATC (((.(.(....).).))) | 30 °C | -15.4 kcal/mol
GATTGTGGAAACACGATC (((.(((....))).))) | 48.1 °C | -31.7 kcal/mol
GATTTACGAAAGTACATC (((.(((....))).))) | 35.6 °C | -19.9 kcal/mol
GATTTACGAAAGTATATC (((.(((....))).))) | 35.6 °C | -24.2 kcal/mol
GATTTAGGAAACTAAATC (((((((....))))))) | 48 °C | -42.9 kcal/mol
GATTTAGGAAACTAAGTC ((.((((....)))).)) | 29.6 °C | -8.37 kcal/mol
GATTTCGCGAAAGCGATC (((..(((....)))))) | 17.8 °C | -5.88 kcal/mol
GATTTGCGAAAGCATATC (((.(((....))).))) | 43.1 °C | -22.9 kcal/mol
GATTTGGCGAAAGCCATC (((..(((....)))))) | 26.1 °C | -6.61 kcal/mol
GATTTGGGAAACCAAATC (((((((....))))))) | 55 °C | -40.9 kcal/mol
GCAAAACGAAAGTTCTGC (((.(((....))).))) | 40.7 °C | -27.8 kcal/mol
GCAAAATCGAAAGATTGC (((..(((....)))))) | 38.5 °C | -20.6 kcal/mol
GCAAACCGAAAGGTTGC (((.(((....)))))) | 57.2 °C | -29.1 kcal/mol
GCAAACGAAAGTTAGTGC ((((((....)))..))) | 32.9 °C | -19.7 kcal/mol
GCAAACGAAAGTTTATGC ((((((....)))..))) | 31.9 °C | -17.2 kcal/mol
